{"source": "PubChem BioAssay AID602302", "about": "(The Scripps Research Institute Molecular Screening Center, 2012)", "note": "The source made the active and inactive calls.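 The calls were made as follows: active = inhibition of diacylglycerol lipase beta of at least 50% in a gel probe-labeling test; inactive = inhibition under 50%.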", "data": [{"biological_target": "Diacylglycerol lipase-beta (Mus musculus) (UniProt Q91WC9)", "sequence (Q91WC9 whole entry, looked up)": "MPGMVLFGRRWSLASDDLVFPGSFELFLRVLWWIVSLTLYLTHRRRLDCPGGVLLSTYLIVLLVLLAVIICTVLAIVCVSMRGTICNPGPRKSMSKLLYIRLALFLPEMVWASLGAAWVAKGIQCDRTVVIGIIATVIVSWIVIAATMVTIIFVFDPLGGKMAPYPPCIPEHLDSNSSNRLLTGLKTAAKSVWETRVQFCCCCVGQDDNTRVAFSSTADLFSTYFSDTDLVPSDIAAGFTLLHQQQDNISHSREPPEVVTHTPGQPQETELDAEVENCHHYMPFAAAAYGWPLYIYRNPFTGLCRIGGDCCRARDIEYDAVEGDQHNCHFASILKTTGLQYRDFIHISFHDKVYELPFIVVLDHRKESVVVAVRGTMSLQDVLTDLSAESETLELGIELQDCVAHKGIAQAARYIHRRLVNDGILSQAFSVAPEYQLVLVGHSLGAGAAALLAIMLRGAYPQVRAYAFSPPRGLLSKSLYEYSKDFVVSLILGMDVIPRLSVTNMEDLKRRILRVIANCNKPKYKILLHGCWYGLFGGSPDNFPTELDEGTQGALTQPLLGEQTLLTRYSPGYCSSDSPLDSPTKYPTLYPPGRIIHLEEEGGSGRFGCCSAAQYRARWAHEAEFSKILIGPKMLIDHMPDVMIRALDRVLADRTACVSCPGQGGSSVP", "test": "DAGLb inhibitors by competitive gel ABPP, late-stage follow-up, biochemical, in-gel fluorescence, HEK293T membranes, overexpressed mouse DAGLb, set 1 (AID 602302)", "conditions": "HEK293T membrane overexpressing mouse DAGLb, at 0.1 µM, hits give high values", "summary_of_the_method": "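Assay system: membrane proteome of transiently transfected HEK293T cells, overexpressed mouse DAGLb; amount: membrane protein at 0.3 mg/mL; buffer or medium: Dulbecco's PBS (DPBS); reagent: fluorescent probe HT-01 at 1 µM final; doses: single compound dose of 100 nM (0.1 µM) final; schedule: compound preincubation 30 min, then probe labeling 30 min, both 37 °C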", "values": [{"compound": "O=C(N1CCCCC1Cc1ccccc1)n1cc(-c2ccc(-c3ccccc3CO)cc2)nn1", "note": "(stereo not given)", "inhibition": "67%"}, {"compound": "O=C(N1CCCCC1Cc1ccccc1)n1cc(-c2ccc(OC(F)(F)F)cc2)nn1", "note": "(stereo not given)", "inhibition": "52%"}, {"compound": "O=C(N1CCCCC1Cc1ccccc1)n1ncc(C(O)(c2ccccc2)c2ccccc2)n1", "note": "(stereo not given)", "inhibition": "9% (inactive)"}, {"compound": "CC(C)CN(CCc1ccccc1)C(=O)n1cc(-c2ccc(OC(F)(F)F)cc2)nn1", "inhibition": "70%"}, {"compound": "CC(C)(C)OC(=O)NCCCCCN(CCc1ccccc1)C(=O)n1cc(-c2ccc(OC(F)(F)F)cc2)nn1", "inhibition": "73%"}, {"compound": "O=C(N1CCCCC1Cc1ccccc1)n1cc(-c2ccc(-c3ccc(C(F)(F)F)cc3)cc2)nn1", "note": "(stereo not given)", "inhibition": "31% (inactive)"}, {"compound": "O=C(N1CCCCC1Cc1ccccc1)n1cc(-c2cc(F)cc(F)c2)nn1", "note": "(stereo not given)", "inhibition": "55%"}, {"compound": "O=C(N1CCCCC1Cc1ccccc1)n1cc(-c2ccc(-c3ccccc3C(F)(F)F)cc2)nn1", "note": "(stereo not given)", "inhibition": "59%"}, {"compound": "COc1ccccc1-c1ccc(-c2cn(C(=O)N3CCCCC3Cc3ccccc3)nn2)cc1", "note": "(stereo not given)", "inhibition": "55%"}, {"compound": "O=C(N(CCc1ccccc1)Cc1ccco1)n1cc(-c2ccc(OC(F)(F)F)cc2)nn1", "inhibition": "71%"}, {"compound": "O=C(N1CCCCC1Cc1ccccc1)n1cc(-c2ccc(-c3ccccc3)cc2)nn1", "note": "(stereo not given)", "inhibition": "61%"}, {"compound": "O=C(N1CCCCC1Cc1ccccc1)n1cc(-c2ccc(-c3ccoc3)cc2)nn1", "note": "(stereo not given)", "inhibition": "52%"}, {"compound": "O=C(c1ccc(-c2ccc(-c3cn(C(=O)N4CCCCC4Cc4ccccc4)nn3)cc2)cc1)N1CCCCC1", "note": "(stereo not given)", "inhibition": "10% (inactive)"}, {"compound": "O=C(N1CCCCC1Cc1ccccc1)n1cc(-c2ccc(-c3cccc(C(F)(F)F)c3)cc2)nn1", "note": "(stereo not given)", "inhibition": "44% (inactive)"}, {"compound": "O=C(N1CCCCC1Cc1ccccc1)n1cc(-c2ccc(-c3cccc(CO)c3)cc2)nn1", "note": "(stereo not given)", "inhibition": "11% (inactive)"}, {"compound": "O=C(N1CCCCC1Cc1ccccc1)n1cc(-c2ccccc2-c2ccccc2)nn1", "note": "(stereo not given)", "inhibition": "18% (inactive)"}, {"compound": "O=C(N1CCCCC1Cc1ccccc1)n1cc(-c2ccc(-c3ccc(OC(F)(F)F)cc3)cc2)nn1", "note": "(stereo not given)", "inhibition": "38% (inactive)"}, {"compound": "O=C(N1CCCCC1Cc1ccccc1)n1cc(-c2ccc(-c3ccccc3OC(F)(F)F)cc2)nn1", "note": "(stereo not given)", "inhibition": "59%"}, {"compound": "O=C(N1CCCCC1Cc1ccccc1)n1cc(-c2ccc(Br)cc2)nn1", "note": "(stereo not given)", "inhibition": "68%"}, {"compound": "O=C(c1ccc(-c2cn(C(=O)N3CCCCC3Cc3ccccc3)nn2)cc1)N1CCCCC1", "note": "(stereo not given)", "inhibition": "41% (inactive)"}, {"compound": "Cc1ccccc1-c1ccc(-c2cn(C(=O)N3CCCCC3Cc3ccccc3)nn2)cc1", "note": "(stereo not given)", "inhibition": "63%"}, {"compound": "O=C(N1CCCCC1Cc1ccccc1)n1cc(-c2ccc(-c3ccccc3Cl)cc2)nn1", "note": "(stereo not given)", "inhibition": "66%"}, {"compound": "O=C(N1CCCCC1Cc1ccccc1)n1cc(-c2cccc(-c3ccccc3)c2)nn1", "note": "(stereo not given)", "inhibition": "27% (inactive)"}, {"compound": "O=C(N1CCCCC1Cc1ccccc1)n1ncc(-c2ccc(OC(F)(F)F)cc2)n1", "note": "(stereo not given)", "inhibition": "0% (inactive)"}, {"compound": "O=C(N1CCCCC1Cc1ccccc1)n1cc(-c2ccc(-c3ccc4c(c3)OCO4)cc2)nn1", "note": "(stereo not given)", "inhibition": "18% (inactive)"}]}]}
